This is an account of results in ChEMBL document CHEMBL4396871, “Leveraging a Low-Affinity Diazaspiro Orthosteric Fragment to Reduce Dopamine D3 Receptor (D3R) Ligand Promiscuity across Highly Conserved Aminergic G-Protein-Coupled Receptors (GPCRs)” (J Med Chem, 2019).

One data set has as its target D(3) dopamine receptor (Homo sapiens, UniProt P35462). The experiment in a line: Displacement of [3H]N-methylspiperone from D3 receptor (unknown origin) measured after 90 mins by microbeta scintillation counting method relative to control.
Data set [1] addresses T1, Sodium-dependent noradrenaline transporter (Homo sapiens, UniProt P23975). The experiment in a line: Displacement of [3H]-nisoxetine from recombinant human NET stably expressed in HEK cells measured after 90 mins by microbeta scintillation counting method. The class given is cell-based.
The next data set addresses Histamine H2 receptor (Homo sapiens, UniProt P25021). The data set is described as follows: Displacement of [125I]-Iodo-aminopotentidine from human histamine H2 receptor expressed in stable HEK cells after 90 mins by microbeta scintillation counting method. The class given is cell-based.
Data set [2] addresses T2, Histamine H3 receptor (Homo sapiens, UniProt Q9Y5N1). The data set is described as follows: Displacement of [3H]-alpha-methylhistamine from human histamine H3 receptor stably expressed in HEK Flp-In cells after 90 mins by microbeta scintillation counting method. The class given is cell-based.
The target of data set [3] is GABA-A receptor; anion channel (Rattus norvegicus) (UniProt O09028+P15431+P18506+P18508+P19969+P20236+P23574+P23576+P28471+P28473+P30191+P62813+P63079+P63138+Q91ZM7+Q9ES14). The experiment in a line: Displacement of [3H]-muscimol from rat brain GABAA receptor at 10 uM measured after 90 mins by microbeta scintillation counting method relative to control. In short, it runs like this: (§1)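 Primary screen at 10 μM compound, expressed as % receptor inhibition, from at least three experiments.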

The target in data set [4] is Nicotinic acetylcholine receptor alpha2/beta2 (Homo sapiens) (UniProt P02708+P17787). The experiment in a line: Displacement of [3H]-epibatidine from recombinant human alpha2beta2 nACHR stably expressed in HEK cells at 10 uM measured after 90 mins by microbeta scintillation counting method relative to control. The format is cell-based. The essentials: as §1
The target in data set [5] is T3, D(1B) dopamine receptor (Homo sapiens, UniProt P21918). The data set is described as follows: Displacement of [3H]-SCH23390 from recombinant human D5 receptor transiently expressed in HEK cell membranes at 10 uM measured after 90 mins by microbeta scintillation counting method relative to control. The essentials:
as §1

The target in data set [6] is Neuronal acetylcholine receptor; alpha4/beta4 (Homo sapiens) (UniProt P30926+P43681). The experiment in a line: Displacement of [3H]-epibatidine from recombinant human alpha4beta4 nACHR stably expressed in HEK cells at 10 uM measured after 90 mins by microbeta scintillation counting method relative to control. The class given is cell-based. In short, it runs like this: as §1

In data set [7] the target is T4, 5-hydroxytryptamine receptor 1B (Homo sapiens, UniProt P28222). The experiment in a line: Displacement of [3H]-5-CT from recombinant human 5HT1B receptor stably expressed in HEK cell membranes at 10 uM measured after 90 mins by microbeta scintillation counting method relative to control. In short, it runs like this: as §1
Data set [8] has as its target Muscarinic acetylcholine receptor M4 (Homo sapiens, UniProt P08173). The data set is described as follows: Displacement of [3H]-QNB/[3H]-NMS from human muscarinic M4 receptor expressed in stable CHO cells after 90 mins by microbeta scintillation counting method. The class given is cell-based.
The target of data set [9] is Muscarinic acetylcholine receptor M2 (Homo sapiens, UniProt P08172). The experiment in a line: Displacement of [3H]-QNB/[3H]-NMS from human muscarinic M2 receptor expressed in stable CHO cells after 90 mins by microbeta scintillation counting method. The class given is cell-based.
For data set [10], the target named is 5-hydroxytryptamine receptor 2C (Homo sapiens) (UniProt P28335). The experiment in a line: Displacement of [3H]-mesulergine from recombinant human 5HT2C receptor transiently expressed in HEKT cell membranes at 10 uM measured after 90 mins by microbeta scintillation counting method relative to control. In short, it runs like this: as §1
The target of data set [11] is Muscarinic acetylcholine receptor M3 (Homo sapiens, UniProt P20309). The experiment in a line: Displacement of [3H]-QNB/[3H]-NMS from human muscarinic M3 receptor expressed in stable CHO cells after 90 mins by microbeta scintillation counting method. The class given is cell-based.
In a further data set the target is Histamine H1 receptor (Homo sapiens, UniProt P35367). The experiment in a line: Displacement of [3H]-pyrilamine from recombinant human H1 receptor stably expressed in HEK cell membranes measured after 90 mins by microbeta scintillation counting method.
The target in data set [12] is 5-hydroxytryptamine receptor 5A (Homo sapiens) (UniProt P47898). The data set is described as follows: Displacement of [3H]-LSD from recombinant human 5HT5A receptor stably expressed in Flp-In-CHO cell membranes at 10 uM measured after 90 mins by microbeta scintillation counting method relative to control. In short, it runs like this:
as §1

Data set [13] addresses T5, Neuronal acetylcholine receptor; alpha3/beta4 (Homo sapiens, UniProt P30926+P32297). The experiment in a line: Displacement of [3H]-epibatidine from recombinant human alpha3beta4 nACHR stably expressed in HEK cells measured after 90 mins by microbeta scintillation counting method. The format is cell-based.
Data set [14] addresses 5-hydroxytryptamine receptor 7 (Homo sapiens, UniProt P34969). The experiment in a line: Displacement of [3H]-LSD from recombinant human 5HT7A receptor stably expressed in HEK cell membranes at 10 uM measured after 90 mins by microbeta scintillation counting method relative to control. The essentials: as §1
Data set [15] has as its target Alpha-2A adrenergic receptor (Homo sapiens, UniProt P08913). The data set is described as follows: Displacement of [3H]-rauwolscine from recombinant human alpha2A adrenergic receptor stably expressed in MDCK cells at 10 uM measured after 90 mins by microbeta scintillation counting method relative to control. The format is cell-based. The following applies: probe [3H]-rauwolscine.

Data set [16] has as its target 5-hydroxytryptamine receptor 2A (Homo sapiens, UniProt P28223). The data set is described as follows: Displacement of [3H]-ketanserin from 5HT2A receptor (unknown origin) measured after 90 mins by microbeta scintillation counting method.
The target in data set [17] is T1, Sodium-dependent noradrenaline transporter. The experiment in a line: Displacement of [3H]-nisoxetine from recombinant human NET stably expressed in HEK cells at 10 uM measured after 90 mins by microbeta scintillation counting method relative to control. The class given is cell-based. The essentials:
as §1

The target in data set [18] is T5, Neuronal acetylcholine receptor; alpha3/beta4. The data set is described as follows: Displacement of [3H]-epibatidine from recombinant human alpha3beta4 nACHR stably expressed in HEK cells at 10 uM measured after 90 mins by microbeta scintillation counting method relative to control. The class given is cell-based. The essentials: as §1
The target in data set [19] is Sodium-dependent serotonin transporter (Homo sapiens, UniProt P31645). The experiment in a line: Displacement of [3H]-citalopram from recombinant human SERT stably expressed in HEK cells at 10 uM measured after 90 mins by microbeta scintillation counting method relative to control. The class given is cell-based. In short, it runs like this:
as §1

The target in data set [20] is T6, D(4) dopamine receptor (Homo sapiens, UniProt P21917). The data set is described as follows: Displacement of [3H]N-methylspiperone from recombinant human D4 receptor stably expressed in HEK cell membranes measured after 90 mins by microbeta scintillation counting method.
The target in data set [21] is T2, Histamine H3 receptor. The experiment in a line: Displacement of [3H]-alpha-methylhistamine from human histamine H3 receptor stably expressed in HEK Flp-In cells at 10 uM after 90 mins by microbeta scintillation counting method relative to control. The format is cell-based. In short, it runs like this:
as §1

Data set [22] addresses T6, D(4) dopamine receptor. The data set is described as follows: Agonist activity at recombinant human D4 receptor expressed in CHOK1 cells assessed as induction of beta arrestin2 recruitment measured after 30 mins by coelenterazine-based beta-galactosidase reporter gene assay. The class given is cell-based.
Data set [23] addresses T4, 5-hydroxytryptamine receptor 1B. The data set is described as follows: Displacement of [3H]-5-CT from recombinant human 5HT1B receptor stably expressed in HEK cell membranes measured after 90 mins by microbeta scintillation counting method.
Data set [24] has as its target Muscarinic acetylcholine receptor M4 (Homo sapiens) (UniProt P08173). The data set is described as follows: Displacement of [3H]-QNB/[3H]-NMS from human muscarinic M4 receptor expressed in stable CHO cells at 10 uM after 90 mins by microbeta scintillation counting method relative to control. The format is cell-based. In short, it runs like this:
as §1

Data set [25] concerns the target T3, D(1B) dopamine receptor. The experiment in a line: Displacement of [3H]-SCH23390 from recombinant human D5 receptor transiently expressed in HEK cell membranes measured after 90 mins by microbeta scintillation counting method.

SMILES strings stand for the structures. pEC50, pKi: −log10 of the molar value. Bounds are passed on as bounds.

Chain of Histamine H1 receptor (P35367 whole entry): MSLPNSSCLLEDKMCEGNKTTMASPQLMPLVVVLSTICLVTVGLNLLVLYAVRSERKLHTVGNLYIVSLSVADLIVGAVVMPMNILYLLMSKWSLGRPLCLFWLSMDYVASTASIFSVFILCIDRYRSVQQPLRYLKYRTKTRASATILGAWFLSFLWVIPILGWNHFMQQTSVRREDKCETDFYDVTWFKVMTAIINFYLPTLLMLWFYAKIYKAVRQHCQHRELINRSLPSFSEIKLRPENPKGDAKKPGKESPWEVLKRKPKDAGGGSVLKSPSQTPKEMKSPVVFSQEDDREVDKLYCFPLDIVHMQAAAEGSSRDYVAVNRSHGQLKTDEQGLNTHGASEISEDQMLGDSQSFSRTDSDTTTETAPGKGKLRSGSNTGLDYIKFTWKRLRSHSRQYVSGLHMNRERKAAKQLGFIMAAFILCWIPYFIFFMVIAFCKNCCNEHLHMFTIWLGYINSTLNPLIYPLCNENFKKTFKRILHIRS
T4 sequence (P28222 whole entry): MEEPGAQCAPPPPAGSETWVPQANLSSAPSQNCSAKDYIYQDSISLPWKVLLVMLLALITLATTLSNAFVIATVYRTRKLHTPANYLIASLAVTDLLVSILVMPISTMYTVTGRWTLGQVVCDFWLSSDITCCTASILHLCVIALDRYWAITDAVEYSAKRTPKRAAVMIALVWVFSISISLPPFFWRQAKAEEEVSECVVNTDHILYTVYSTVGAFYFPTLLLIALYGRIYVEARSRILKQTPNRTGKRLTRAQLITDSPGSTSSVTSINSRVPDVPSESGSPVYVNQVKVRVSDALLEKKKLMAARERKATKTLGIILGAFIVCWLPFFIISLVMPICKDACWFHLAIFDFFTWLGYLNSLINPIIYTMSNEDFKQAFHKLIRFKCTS
T1 sequence (P23975 whole entry): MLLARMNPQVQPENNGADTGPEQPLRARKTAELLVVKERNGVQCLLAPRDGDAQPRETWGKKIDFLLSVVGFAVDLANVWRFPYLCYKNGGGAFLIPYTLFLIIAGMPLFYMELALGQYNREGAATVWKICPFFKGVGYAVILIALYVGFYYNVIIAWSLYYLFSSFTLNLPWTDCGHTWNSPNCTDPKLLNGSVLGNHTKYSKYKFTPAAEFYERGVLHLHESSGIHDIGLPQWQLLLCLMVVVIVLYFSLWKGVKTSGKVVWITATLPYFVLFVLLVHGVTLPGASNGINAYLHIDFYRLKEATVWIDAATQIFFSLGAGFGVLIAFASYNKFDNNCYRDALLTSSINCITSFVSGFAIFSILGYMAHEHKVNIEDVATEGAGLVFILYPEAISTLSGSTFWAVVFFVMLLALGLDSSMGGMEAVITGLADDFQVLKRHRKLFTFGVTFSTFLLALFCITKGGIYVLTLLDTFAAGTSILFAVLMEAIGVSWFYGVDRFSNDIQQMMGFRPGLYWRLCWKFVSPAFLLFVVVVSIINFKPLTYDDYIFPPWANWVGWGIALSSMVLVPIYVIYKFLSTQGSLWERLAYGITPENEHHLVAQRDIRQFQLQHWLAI
Chain of 5-hydroxytryptamine receptor 5A (Homo sapiens) (P47898 whole entry): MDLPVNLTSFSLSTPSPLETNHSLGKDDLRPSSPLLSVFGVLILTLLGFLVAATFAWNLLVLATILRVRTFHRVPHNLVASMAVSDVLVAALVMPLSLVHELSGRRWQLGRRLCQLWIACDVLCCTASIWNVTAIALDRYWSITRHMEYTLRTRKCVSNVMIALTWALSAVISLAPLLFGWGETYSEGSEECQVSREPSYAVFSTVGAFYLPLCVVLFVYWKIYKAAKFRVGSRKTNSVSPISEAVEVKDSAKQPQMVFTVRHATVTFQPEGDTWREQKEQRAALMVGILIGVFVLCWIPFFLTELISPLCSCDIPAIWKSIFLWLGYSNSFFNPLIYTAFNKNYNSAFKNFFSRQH
Chain of Histamine H2 receptor (P25021 whole entry): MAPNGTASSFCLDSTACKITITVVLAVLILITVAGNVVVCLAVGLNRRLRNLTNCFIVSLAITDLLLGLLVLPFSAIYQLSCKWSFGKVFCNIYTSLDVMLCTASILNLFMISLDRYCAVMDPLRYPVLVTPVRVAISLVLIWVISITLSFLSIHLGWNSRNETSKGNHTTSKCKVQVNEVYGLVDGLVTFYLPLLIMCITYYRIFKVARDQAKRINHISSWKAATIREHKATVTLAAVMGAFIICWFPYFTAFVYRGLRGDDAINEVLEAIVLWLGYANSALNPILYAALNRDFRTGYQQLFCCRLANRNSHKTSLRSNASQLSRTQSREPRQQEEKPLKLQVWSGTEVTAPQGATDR
T6 sequence (P21917 whole entry): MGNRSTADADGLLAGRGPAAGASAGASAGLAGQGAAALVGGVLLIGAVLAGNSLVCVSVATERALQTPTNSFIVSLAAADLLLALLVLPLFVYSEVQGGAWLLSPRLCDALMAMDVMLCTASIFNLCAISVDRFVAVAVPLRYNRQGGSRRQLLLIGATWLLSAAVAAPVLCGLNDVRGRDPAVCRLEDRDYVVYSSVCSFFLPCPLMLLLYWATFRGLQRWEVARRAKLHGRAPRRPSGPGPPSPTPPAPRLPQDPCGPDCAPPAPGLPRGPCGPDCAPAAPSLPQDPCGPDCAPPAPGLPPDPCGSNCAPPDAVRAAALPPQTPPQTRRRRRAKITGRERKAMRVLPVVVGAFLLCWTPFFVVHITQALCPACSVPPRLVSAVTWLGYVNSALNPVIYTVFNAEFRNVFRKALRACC
T3 sequence (P21918 whole entry): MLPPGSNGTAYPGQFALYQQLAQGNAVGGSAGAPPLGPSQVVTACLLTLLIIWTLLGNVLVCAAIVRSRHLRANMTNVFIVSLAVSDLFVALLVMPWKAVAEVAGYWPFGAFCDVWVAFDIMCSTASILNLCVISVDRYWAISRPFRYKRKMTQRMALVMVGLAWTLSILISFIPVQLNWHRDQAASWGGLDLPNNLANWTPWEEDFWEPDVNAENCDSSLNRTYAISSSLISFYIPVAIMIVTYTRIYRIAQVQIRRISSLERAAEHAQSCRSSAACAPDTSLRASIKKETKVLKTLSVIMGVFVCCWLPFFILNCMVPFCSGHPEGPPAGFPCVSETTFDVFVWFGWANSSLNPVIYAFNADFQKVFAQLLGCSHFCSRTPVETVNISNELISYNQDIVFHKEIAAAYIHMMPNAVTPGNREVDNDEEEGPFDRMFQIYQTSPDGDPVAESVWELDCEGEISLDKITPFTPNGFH
T2 sequence (Q9Y5N1 whole entry): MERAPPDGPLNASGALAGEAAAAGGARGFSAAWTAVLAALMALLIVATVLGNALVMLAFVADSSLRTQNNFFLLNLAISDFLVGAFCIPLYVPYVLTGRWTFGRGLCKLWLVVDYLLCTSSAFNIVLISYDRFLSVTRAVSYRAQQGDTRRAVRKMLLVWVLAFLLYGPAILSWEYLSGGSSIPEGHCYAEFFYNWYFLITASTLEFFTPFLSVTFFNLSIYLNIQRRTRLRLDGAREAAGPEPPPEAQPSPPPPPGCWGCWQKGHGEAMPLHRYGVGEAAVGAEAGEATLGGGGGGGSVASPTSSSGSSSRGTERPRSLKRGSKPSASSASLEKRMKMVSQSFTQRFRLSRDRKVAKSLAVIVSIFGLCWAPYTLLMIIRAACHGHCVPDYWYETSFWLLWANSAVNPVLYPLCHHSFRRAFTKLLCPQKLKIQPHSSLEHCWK
Chain of D(3) dopamine receptor (P35462 whole entry): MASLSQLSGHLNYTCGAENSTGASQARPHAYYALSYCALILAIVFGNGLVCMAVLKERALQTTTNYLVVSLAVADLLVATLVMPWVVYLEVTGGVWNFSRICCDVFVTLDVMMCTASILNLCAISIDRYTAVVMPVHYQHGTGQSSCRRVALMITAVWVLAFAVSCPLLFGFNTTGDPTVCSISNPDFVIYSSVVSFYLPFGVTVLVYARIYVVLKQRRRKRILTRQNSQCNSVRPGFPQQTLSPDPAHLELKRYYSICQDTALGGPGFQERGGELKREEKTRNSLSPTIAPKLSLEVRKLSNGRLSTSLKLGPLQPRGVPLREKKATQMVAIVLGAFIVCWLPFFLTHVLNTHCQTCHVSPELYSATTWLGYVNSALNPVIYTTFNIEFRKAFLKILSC
Chain of Muscarinic acetylcholine receptor M3 (P20309 whole entry): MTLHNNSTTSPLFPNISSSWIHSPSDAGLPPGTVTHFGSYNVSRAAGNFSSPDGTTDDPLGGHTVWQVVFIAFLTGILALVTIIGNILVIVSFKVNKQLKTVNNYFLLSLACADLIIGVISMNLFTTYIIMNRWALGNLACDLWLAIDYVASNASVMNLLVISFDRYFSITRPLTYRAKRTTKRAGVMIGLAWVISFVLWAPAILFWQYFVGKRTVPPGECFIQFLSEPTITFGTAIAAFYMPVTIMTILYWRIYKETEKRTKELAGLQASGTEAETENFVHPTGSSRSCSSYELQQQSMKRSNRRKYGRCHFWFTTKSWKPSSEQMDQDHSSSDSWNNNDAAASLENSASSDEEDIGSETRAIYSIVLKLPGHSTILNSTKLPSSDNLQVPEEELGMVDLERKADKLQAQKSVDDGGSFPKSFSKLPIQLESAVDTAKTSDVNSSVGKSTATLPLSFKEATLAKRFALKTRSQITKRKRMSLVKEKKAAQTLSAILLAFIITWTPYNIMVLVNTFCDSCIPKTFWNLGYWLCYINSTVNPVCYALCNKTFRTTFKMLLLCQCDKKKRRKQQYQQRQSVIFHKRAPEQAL

Turning to `COc1ccccc1N1CCC2(CCN(CCCSc3nnc(-c4ccccc4)n3C)CC2)CC1`, the pKi on D(3) dopamine receptor was 7.03; in [1] it was 6.03; at Histamine H2 receptor, 6.22; at Histamine H3 receptor [2], 6.29; in data set [8] it was 6.23; in data set [9] it was 7.28. The pKi was 6.29 in [11], 8.10 at Histamine H1 receptor and 5.07 in [13]. In addition, the inhibition (in data set [3]; in [4]; at D(1B) dopamine receptor [5]; in data set [6]; in [7]; in [10]) was below 50% each time. Also, the inhibition in data set [12] and in [14] was below 50% in each case. In addition, in data set [15], the inhibition at […], 10 µM was below 50%.
Regarding `COc1ccccc1N1CCN(CCCSc2nnc(-c3ccccc3)n2C)CC1`, the pKi was 8.22 at D(3) dopamine receptor; 5.85 in data set [16]; 6.06 on Histamine H2 receptor; 6.14 on D(4) dopamine receptor [20]; 5.69 in [23]; 7.40 on Histamine H1 receptor. For the same compound, the pKi on D(1B) dopamine receptor [25] is 5.52. Moreover, the inhibition in data set [17], in data set [18], in data set [3], in data set [4], in data set [19] and in data set [6] was below 50% each time. The inhibition (at Histamine H3 receptor [21]; in data set [24]; in [12]) was below 50% each time. Further, on D(4) dopamine receptor [22], the pEC50 is 6.44.
